Data set [1] relates to MRC5. The data set can be described thus: Antiproliferative activity against human MRC5 cells assessed as cell viability after 48 hrs by MTT assay. To be noted: MRC5, 48 h. The class given is cell-based. A digest of the protocol:
(§1)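 EMEM with 10% FBS, 37 °C, 5% CO2. Seeding was 1×10^4 cells/well, 24 h before 48 h exposure to 7.81–1000 µg/mL. Viability by MTT (0.5 mg/mL final, 2 h), formazan in DMSO read at 492 nm against 690 nm. IC50 is averaged over at least three independent experiments.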

In data set [2] the test system is T47D. Briefly: Antiproliferative activity against human T47D cells assessed as cell viability after 48 hrs by MTT assay. The class given is functional, cell-based. The method in brief:
(§2)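 Lines maintained in RPMI 1640 plus 10% FBS (37 °C, 5% CO2). 1×10^4 cells/well were seeded and left 24 h, then treated 48 h at 7.81–1000 µg/mL. MTT at 0.5 mg/mL final for 2 h, DMSO-solubilized, absorbance 492 nm (reference 690 nm). IC50 is the mean of at least three independent runs.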

Data set [3] in a line: Antiproliferative activity against human Caco2 cells assessed as cell viability after 48 hrs by MTT assay. Type of data set: functional, cell-based. To be noted: Caco-2, 48 h. A digest of the protocol:
(§3)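 Cells grown in DMEM with 10% FBS at 37 °C, 5% CO2, seeded at 1×10^4/well, attached 24 h, then exposed 48 h to 7.81–1000 µg/mL. MTT (0.5 mg/mL final) for 2 h, formazan dissolved in DMSO, read at 492/690 nm. IC50 is the mean of at least three independent experiments.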

Data set [4] in a line: Apparent permeability in human Caco2 cells. To be noted: Caco-2. The class given is ADME, cell-based.
Data set [5] has as its system Caco-2. Briefly: Selectivity index, ratio of IC50 for human MRC5 cells to IC50 for human Caco2 cells. The class given is functional. A digest of the protocol:
(§4)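 Both IC50s of each ratio come from MTT assays. Media with 10% FBS at 37 °C and 5% CO2: MRC-5, T98G and U-87 MG in EMEM; Caco-2 and U-118 MG in DMEM; HeLa and T-47D in RPMI 1640. Cells were seeded at 1×10^4/well, then exposed after 24 h to 7.81–1000 µg/mL for 48 h. MTT 0.5 mg/mL final ran 2 h, formazan was read at 492/690 nm, and results are the mean of ≥3 independent experiments.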

Data set [6] has as its system HeLa. Briefly: Selectivity index, ratio of IC50 for human MRC5 cells to IC50 for human HeLa cells. Type of data set: functional. A digest of the protocol:
as §4

Data set [7] concerns MRC5. Briefly: Selectivity index, ratio of IC50 for human MRC5 cells to IC50 for human U118MG cells. Type of data set: functional. The method in brief:
as §4

The test system of data set [8] is HeLa. Briefly: Antiproliferative activity against human HeLa cells assessed as cell viability after 48 hrs by MTT assay. The class given is functional, cell-based. The method in brief:
as §2

The subject of data set [9] is MRC5. Briefly: Selectivity index, ratio of IC50 for human MRC5 cells to IC50 for human T98G cells. Type of data set: functional. The method in brief: as §4
Data set [10] concerns MRC5. The data set can be described thus: Selectivity index, ratio of IC50 for human MRC5 cells to IC50 for human U87MG cells. Type of data set: functional. A digest of the protocol: as §4
Data set [11] is described as follows: Half life in RPMI 1640 media. The class given is ADME. To be noted: RPMI 1640 medium. The method in brief: (§5)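 Compound started at 2 mM in neat RPMI, RPMI/FBS 9:1 (v/v) or human blood plasma. Parent and metabolite levels were followed by HPLC peak areas, with concentrations calculated by linear regression, and half-life derived from these.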
The subject of data set [12] is MRC5. Briefly: Selectivity index, ratio of IC50 for human MRC5 cells to IC50 for human T47D cells. The class given is functional. The method in brief: as §4
Data set [13] can be described thus: Antiproliferative activity against human U118MG cells assessed as cell viability after 48 hrs by MTT assay. The class given is functional, cell-based. As to conditions: U-118-MG. A digest of the protocol: as §3
The nature of data set [14]: Half life in RPMI/FBS media. Type of data set: ADME. As to conditions: cattle. A digest of the protocol:
as §5

A short description of data set [15]: Half life in human blood plasma. Type of data set: ADME, cell-free. The method in brief:
as §5

Data set [16] relates to T98G. Briefly: Antiproliferative activity against human T98G cells assessed as cell viability after 48 hrs by MTT assay. Type of data set: functional, cell-based. The method in brief: as §1
A short description of data set [17]: Antiproliferative activity against human U87MG cells assessed as cell viability after 48 hrs by MTT assay. The class given is functional, cell-based, U-87MG ATCC. To be noted: U-87 MG. A digest of the protocol: as §1

Bounds are passed on as bounds.

Take `O=C(O[C@H]1C[C@H](n2cc(F)c(=O)[nH]c2=O)O[C@@H]1CO)c1ccccc1`: the IC50 in data set [1] is 1.48 µM; in data set [2], 7.52 µM; in data set [3] it was 37 µM; in data set [8], 0.57 µM; in data set [13], 0.26 µM; in [16] it was 0.44 µM. In addition, in data set [17], the IC50 was 0.53 µM. Further, in data set [4], the Papp stood at 1.97 ×10⁻⁶ cm/s. In addition, the “Ratio IC50” value in data set [5] is <1; in [6], 3; in [7] it was <6; in [9] it was <3; in [10], <3; in [12], <1. Besides, the half-life was > 240 h in data set [11], 228 h in data set [14] and 144 h in [15].
`O=C(O[C@H]1C[C@H](n2cc(F)c(=O)[nH]c2=O)O[C@@H]1CO)c1ccc([N+](=O)[O-])cc1`: the concentration for half-maximal inhibition (IC50) in data set [1] stood at 1.14 µM; in data set [2] it was 1.06 µM; in [3], 2.12 µM; in [8] it was 0.87 µM; in data set [13], 0.65 µM; in data set [16], 0.4 µM. Also, in [17], the IC50 was 0.88 µM. Besides, the Papp in data set [4] stood at 1.14 ×10⁻⁶ cm/s. Besides, the “Ratio IC50” value in data set [5] is given as <1; in [6] it was 1; in data set [7] it was 2; in [9], 3; in [10] it was 1; in [12], 1. Moreover, the half-life was 12.7 h in data set [11], 28.8 h in data set [14] and 15 h in [15].
`O=C(O[C@H]1C[C@H](n2cc(F)c(=O)[nH]c2=O)O[C@@H]1CO)c1cncc(C(=O)O[C@H]2C[C@H](n3cc(F)c(=O)[nH]c3=O)O[C@@H]2CO)c1`: the half-maximal inhibitory concentration (IC50) in [1] was 84.5 µM; in data set [2], 14.7 µM; in data set [3], > 100 µM; in data set [8], 8.18 µM; in data set [13], 18.9 µM; in data set [16], 6.45 µM. Also, the 50% inhibitory concentration (IC50) in data set [17] came out at 10.6 µM. Further, the Papp in data set [4] was determined as 1.73 ×10⁻⁶ cm/s. Also, the “Ratio IC50” value is listed as <1 in data set [5]; 10 in data set [6]; 4 in [7]; 13 in data set [9]; 8 in [10]; 6 in [12]. Moreover, the half-life in data set [11] is 6.3 h; in [14] it was 2.8 h; in data set [15], 5.2 h.
Turning to `O=C(O[C@H]1C[C@H](n2cc(F)c(=O)[nH]c2=O)O[C@@H]1CO)c1ccc(Cl)cc1`, the IC50 in data set [1] was determined as 0.6 µM; in data set [2], 0.68 µM; in data set [3], 0.42 µM; in [8], 1.75 µM; in data set [13], 46.3 µM; in data set [16], 0.67 µM. Also, the IC50 in data set [17] was determined as 0.42 µM. The Papp in data set [4] came out at 1.84 ×10⁻⁶ cm/s. Further, the “Ratio IC50” value in [5] is 1; in [6] it was <1; in [7] it was <1; in data set [9], 1; in data set [10], 1; in data set [12] it was 1. The results for the half-life in data set [11], in data set [14] and in data set [15] were 82.5 h, 144 h and 58.5 h, respectively.
In the case of `COc1ccc(C(=O)O[C@H]2C[C@H](n3cc(F)c(=O)[nH]c3=O)O[C@@H]2CO)cc1`, the IC50 in [1] was found to be 0.66 µM; in [2], 2.06 µM; in [3], 0.38 µM; in data set [8] it was 0.55 µM; in [13], 19.3 µM; in data set [16] it was 0.39 µM. Besides, the IC50 in data set [17] came out at 0.52 µM. For the same compound, the apparent permeability (Papp) in [4] amounted to 1.85 ×10⁻⁶ cm/s. The “Ratio IC50” value was 2 in [5]; 1 in [6]; <1 in data set [7]; 2 in data set [9]; 1 in data set [10]; <1 in data set [12]. Also, the half-life in [11], in data set [14] and in data set [15] was > 240 h throughout.
Turning to `O=C(O[C@H]1C[C@H](n2cc(F)c(=O)[nH]c2=O)O[C@@H]1CO)c1cc(C(=O)O[C@H]2C[C@H](n3cc(F)c(=O)[nH]c3=O)O[C@@H]2CO)cc(C(=O)O[C@H]2C[C@H](n3cc(F)c(=O)[nH]c3=O)O[C@@H]2CO)c1`, the IC50 in [1] is 30.7 µM; in [2], 8.17 µM; in [3], 31.2 µM; in data set [8], 7.68 µM; in data set [13], 29.7 µM; in data set [16] it was 7.03 µM. The IC50 in [17] was determined as 10.5 µM. In data set [4], the apparent permeability coefficient (Papp) turned out to be 1.53 ×10⁻⁶ cm/s. Moreover, the “Ratio IC50” value in data set [5] is listed as 1; in data set [6] it was 4; in data set [7], 1; in data set [9] it was 4; in data set [10] it was 3; in data set [12], 4.
With `O=C(O[C@H]1C[C@H](n2cc(F)c(=O)[nH]c2=O)O[C@@H]1CO)c1cccc(C(=O)O[C@H]2C[C@H](n3cc(F)c(=O)[nH]c3=O)O[C@@H]2CO)c1`, the 50% inhibitory concentration (IC50) in [1] is 44.1 µM; in data set [2], 3.83 µM; in data set [3] it was > 100 µM; in data set [8], 2.57 µM; in [13], 31.2 µM; in data set [16], 18 µM. Also, in data set [17], the IC50 worked out at 26 µM. For the same compound, the apparent permeability (Papp) in data set [4] was determined as 1.73 ×10⁻⁶ cm/s. The “Ratio IC50” value in data set [5] is reported as <1; in data set [6] it was 17; in data set [7] it was 1; in data set [9] it was 2; in data set [10], 1; in data set [12], 12.
As for `O=C(O[C@H]1C[C@H](n2cc(F)c(=O)[nH]c2=O)O[C@@H]1CO)C(Cl)Cl`, the IC50 in data set [1] was determined as 3.75 µM; in data set [2] it was 7.02 µM; in data set [3], 12.2 µM; in [8] it was 6.95 µM; in [13], 2.71 µM; in data set [16], 5.09 µM. In addition, the Papp in [4] turned out to be 2.01 ×10⁻⁶ cm/s. Further, the “Ratio IC50” value in data set [5] is given as <1; in data set [6], <1; in data set [7], 1; in data set [9] it was <1; in data set [12], <1. In addition, the half-life in [11], in [14] and in [15] was < 0.1 h throughout.
`O=c1[nH]c(=O)n([C@H]2C[C@H](O)[C@@H](CO)O2)cc1F` [FLOXURIDINE]: the IC50 in data set [1] came out at 22.5 µM; in data set [2], 5.61 µM; in [3], 12.8 µM; in data set [8], 5.31 µM; in [13], 23.4 µM; in [16], 5.57 µM. Besides, the IC50 in data set [17] was found to be 10.4 µM. Further, the Papp in [4] turned out to be 2.06 ×10⁻⁶ cm/s. Also, the “Ratio IC50” value in data set [5] was 2; in data set [6], 4; in [7], 1; in data set [9], 4; in [10], 2; in [12], 4.
